What was measured:
Nucleic Acid [1] = experiment: Thermal melting point of calf thymus DNA complexed with monoimide in MES 00 buffer (Spectrophotometric data); format: functional; details: Bos taurus
Nucleic Acid [2] = experiment: Relative binding affinity for calf thymus DNA in MES 10 at 25 degrees C (Spectrophotometric data); format: nucleic-acid assay; details: Bos taurus
In short: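 Spectrophotometric titration of ~1 × 10^-3 M compound stock into calf thymus DNA in MES 10 buffer at 25 °C. Each point averages 100 absorbance readings. Absorbances converted to ν (mol bound per mol base pairs) and free ligand using free and bound extinction coefficients. K and site size n come from a nonlinear least-squares fit of the Scatchard plot to the site exclusion model, in base-pair molarity.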

| Compound | K (Nucleic Acid [2]) | Tm (Nucleic Acid [1]) [°C] |
| --- | --- | --- |
| CN(C)CCCN1C(=O)c2cccc3cc([N+](=O)[O-])cc(c23)C1=O | 0.0234 | 77.6 |
| CN(C)CCCN1C(=O)c2cccc3cc(N)cc(c23)C1=O | 0.0112 | 70.6 |
| CN(C)CCCN1C(=O)c2cccc3cccc(c23)C1=O | 0.0089 | 71.9 |

Further lines, with some results ahead:

| K (Nucleic Acid [2]) | Compound | Tm (Nucleic Acid [1]) [°C] |
| --- | --- | --- |
| 0.0162 | CN(C)CCCN1C(=O)c2cccc3c(N)ccc(c23)C1=O | 70.6 |
| 0.0083 | CN(C)CCCN1C(=O)c2cccc3c([N+](=O)[O-])ccc(c23)C1=O | 71.7 |
